For 54 molecules, IC50 results are on record in ChEMBL document CHEMBL1143197, “Neural networks as valuable tools to differentiate between sesquiterpene lactones' inhibitory activity on serotonin release and on NF-kappaB” (J Med Chem, 2008).

Usually IC50 stands for the concentration that gives 50% inhibition. Lower therefore signals higher potency.

The test system of the assay is Platelet. The assay is described as follows: Inhibition of serotonin release in bovine platelets. The class given is functional, cell-based. The settings on record: Bos taurus. A digest of the protocol: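 Bovine platelets loaded with [14C]serotonin by incubating cattle venous blood, taken up by active transport. Platelet-rich plasma prepared at a standard platelet concentration by centrifugation and dilution, then preincubated with the sesquiterpene lactones. Adenosine diphosphate added to trigger aggregation and degranulation. Reaction stopped after 6 min with ice-cold acetylsalicylic acid. Released serotonin monitored and IC50 determined.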

In the case of `C=C1C(=O)O[C@@H]2[C@H]1[C@@H](OC(C)=O)C[C@H](C)[C@@H]1CCC(=O)[C@@]21C` [CONFERTIFLORIN], the IC50 came out at 8.88 µM.
The result for `C=C1C(=O)O[C@@H]2/C=C(\CO)CC/C=C(\CO)C[C@H](OC(=O)C(C)C)[C@@H]12` [ALATOLIDE] reads 5.77 µM; that for `C=C1C(=O)O[C@@H]2C[C@@]3(C)CCCC(=C)[C@]3(O)C[C@H]12` [TELEKIN], greater than 564 µM.
As to `C=C1C(=O)O[C@H]2/C=C(\C)[C@@H](OC(C)=O)C/C=C(\C)C[C@@H](OC(=O)C(C)(O)C(C)OC(C)=O)[C@@H]12` (some centres undefined) [URSINIOLIDE B], inhibition was half-maximal at 5.3 µM (IC50).
As for `C=C1C(=O)O[C@@H]2/C=C(\CO)CC/C=C(\C)C[C@H](O)[C@@H]12` [SALONITENOLIDE], the IC50 stood at 10.2 µM.
The result for `C=C(C)C(=O)O[C@@H]1C[C@@H](OC(C)=O)C(=O)CC[C@]2(C)O[C@H]2[C@@H]2OC(=O)C(COC(C)=O)=C21` [GLAUCOLIDE A] reads 20.9 µM.
`C=C1C(=O)O[C@H]2/C=C(\C)[C@@H](OC(C)=O)C/C=C(\C)C[C@@H](OC(=O)C3(C)OC3C)[C@@H]12` (some centres undefined) [URSINIOLIDE A] returned an IC50 of 1.78 µM.
The result for `C=C1C(=O)O[C@@H]2[C@H]3O[C@]3(C)CCC[C@H](C)CC[C@@H]12` reads 40.6 µM; that for `C=C1C(=O)O[C@@H]2C[C@H](C)[C@@H]3[C@@H](O)CC(=O)[C@@]3(C)C[C@H]12` [BURRODIN], 251 µM; that for `C=C1C(=O)O[C@@H]2C[C@@]3(C)CCCC(=C)[C@@H]3C[C@H]12` [ISOALANTOLACTONE], greater than 516 µM.
The result for `C=C1C(=O)O[C@@H]2/C=C(\C)CC[C@H]3O[C@]3(C)CC[C@@H]12` [1,10-EPOXYCOSTUNOLIDE] reads 121 µM.
The result for `C=C1C(=O)O[C@@H]2C/C(C=O)=C/CC/C(C)=C/[C@@H](O)[C@H]12` [SCHKUHRIOLIDE] reads 278 µM; that for `C=C1C(=O)O[C@@H]2/C=C(\CO)CC/C=C(\C)C[C@H](OC(=O)C(=C)[C@H](O)CO)[C@@H]12` [CNICIN], 3.52 µM.
For the molecule `C[C@@H]1C[C@@H]2OC(=O)[C@]3(C)[C@H]2[C@@H](OC3(C)O)[C@]2(C)C(=O)C=C[C@@H]12` (some centres undefined) [TENULIN], the IC50 is 361 µM.
As for `CC1=C2[C@H]3OC(=O)[C@@H](C)[C@@H]3CC[C@@]2(C)C=CC1=O` [SANTONIN], the IC50 was greater than 568 µM.
`C=C1C(=O)O[C@H]2[C@H]1[C@H](OC(=O)C(C)(O)C(C)O)C[C@@]1(C)[C@H](O)CCC(=C)[C@H]21` (some centres undefined) returned an IC50 of 9.52 µM.
The result for `C=C1CC[C@@H](O)[C@]2(C)CC[C@H]3C(=C)C(=O)O[C@@H]3[C@@H]12` [REYNOSIN] reads 271 µM; that for `C=C1C(=O)O[C@@H]2/C=C(\C)[C@@H]3O[C@@H]3/C=C(/C(=O)OC)[C@H](O)[C@@H](OC(=O)[C@]3(C)O[C@@H]3C)[C@@H]12` [MELAMPODIN A], 4.68 µM.
The result for `C=C1C(=O)O[C@H]2[C@H]1[C@@H](O)CC(=C)[C@@H]1CC(=O)[C@@H](C)[C@H]21` [GROSSHEIMIN] reads 22.2 µM.
The result for `C=C1C(=O)O[C@@H]2C[C@@]3(C)[C@H](O)CCC(=C)[C@@H]3C[C@H]12` [ASPERILIN] reads 57.6 µM; that for `C=C1C(=O)O[C@H]2C[C@H](C)[C@@H]3CC(=O)C(C)=C3C[C@H]12` [XERANTOLIDE], 101 µM.
Regarding `C=C(C(=O)OC)[C@@H]1CC[C@@]2(C)CCC[C@@](C)(O)[C@@H]2C1` [VACHANIC ACID METHYLESTER], it took 201 µM to reach half-maximal inhibition (IC50).
Molecule `C=C1C(=O)O[C@@H]2C3=C(C)CC[C@@H](O)[C@]3(C)C[C@@H](OC(=O)C3(C)OC3C)[C@@H]12` (stereo partly drawn) [1BETA-HYDROXY-8BETA-EPOXYANGELOYLOXYARBUSCULIN B] yielded an IC50 of 6.66 µM.
The result for `C=C1C(=O)O[C@@H]2[C@H]1CC[C@H](C)[C@]1(O)C=CC(=O)[C@@]21C` [PARTHENIN] reads 129 µM; that for `C=C1C(=O)O[C@H]2C[C@H](C)[C@@H]3C(OC(C)=O)CC(OC(C)=O)[C@@]3(C)[C@@H](O)[C@H]12` (some centres undefined) [INUCHINENOLIDE C], 33.5 µM; that for `C=C1C(=O)O[C@@H]2C3O[C@]3(C)CC/C=C(\C)CC[C@@H]12` (some centres undefined), 3.03 µM.
As for `C=C1C(=O)O[C@H]2[C@H]1[C@H](OC(=O)C1(C)OC1C)C[C@@]1(C)[C@H](O)CC=C(C)[C@H]21` (some centres undefined), the IC50 amounted to 7.09 µM.
The result for `C=C1C(=O)O[C@H]2[C@H]1[C@@H](OC(=O)[C@]1(C)CO1)CC(=C)[C@@H]1C[C@H](O)[C@]3(CO3)[C@H]21` [REPIN] reads 9.24 µM; that for `C/C1=C\CC[C@@]2(C)O[C@@H]2[C@H]2OC(=O)[C@@H](C)[C@@H]2CC1` [11BETA,13-DIHYDRO-PARTHENOLIDE], greater than 400 µM.
The result for `C=C1C(=O)O[C@H]2[C@H]1[C@H](OC(=O)C1(C)OC1C)C[C@@]1(C)[C@H](O)CCC(=C)[C@H]21` (some centres undefined) reads 10.1 µM; that for `C=C1C(=O)O[C@@H]2[C@H]1CC[C@H](C)[C@]1(CCC(=O)O1)[C@@]2(C)O` [PSILOSTACHYIN A], 44.1 µM; that for `C=C1[C@@H](O)C[C@@H]2[C@H](OC(=O)[C@H]2C)[C@H]2[C@H](C)C(=O)C[C@@H]12`, greater than 454 µM.
Take `C=C1C(=O)O[C@H]2[C@H]1[C@H](OC(=O)C1(C)OC1C)C[C@@]1(C)[C@H](O)C[C@H]3O[C@@]3(C)[C@H]21` (some centres undefined): it took 17.7 µM to reach half-maximal inhibition (IC50).
The result for `C=C(C(=O)O)[C@@H]1CC[C@@]2(C)CCC[C@@](C)(O)[C@@H]2C1` [ILICIC ACID] reads greater than 614 µM; that for `C=C1CC[C@@H](O)[C@]2(C)CC[C@@H]3[C@H](OC(=O)[C@H]3C)[C@@H]12`, greater than 210 µM; that for `C=C1C(=O)O[C@@H]2/C=C(/COC(C)=O)CC[C@H](OCC)C3=C[C@@H](OC3=O)[C@@H]12` [CINERENIN ACETATE], 2.04 µM.
The result for `C=C1C(=O)O[C@@H]2C[C@@H](C)[C@@H]3C=CC(=O)[C@@]3(C)[C@@H](O)[C@H]12` [HELENALIN] reads 4.28 µM.
For `C=C1C(=O)O[C@H]2[C@H]1[C@H](OC(=O)[C@@]1(C)O[C@H]1C)[C@@H](OC(C)=O)/C(C(=O)OC)=C\CC[C@@]1(C)O[C@H]21` [ENHYDRIN], inhibition was half-maximal at 8.76 µM (IC50).
In turn, `C=C1C(=O)O[C@@H]2[C@H]1CC[C@H](C)[C@]1(O)CCC(=O)[C@@]21C` [CORONOPILIN] displayed an IC50 of 249 µM.
The result for `C=C(C(=O)O[C@@H]1C[C@@]2(C)[C@H](O)CC=C(C)[C@@H]2[C@H]2OC(=O)C(=C)[C@@H]21)C(C)O` (some centres undefined) reads 26.7 µM.
The result for `C[C@@H]1C(=O)O[C@H]2[C@H]1CC[C@@]1(C)O[C@@H]1CC[C@@]1(C)O[C@H]21` reads greater than 413 µM; that for `C=C1C(=O)O[C@@H]2[C@H]3C(C)=CC[C@@H](O)[C@]3(C)CC[C@@H]12` [SANTAMARIN], 84.9 µM; that for `C=C1C(=O)O[C@H]2C[C@@H](C)[C@@H]3CCC(=O)[C@@]3(C)[C@H](O)[C@H]12`, 60.1 µM.
The result for `C=C1C[C@@H](O)[C@@H]2[C@H](OC(=O)[C@H]2C)[C@H]2[C@H](C)[C@@H](O)C[C@@H]12` reads greater than 488 µM; that for `C=C1C(=O)O[C@@H]2/C=C(/CO)CC[C@H](OCC)C3=C[C@@H](OC3=O)[C@@H]12` [CINERENIN], 3.52 µM; that for `C=C1C(=O)O[C@H]2C[C@@H](C)[C@@H]3C=CC(=O)[C@@]3(C)[C@H](OC(C)=O)[C@H]12` [LINIFOLIN A], 11.4 µM.
Consider `C=C1C(=O)O[C@H]2C[C@@H](C)[C@@H]3C[C@@H](O)[C@H](O)[C@@]3(C)[C@H](O)[C@H]12` [GEIGERININ], for which the IC50 came out at 73.4 µM.
The result for `CC1=CC[C@@H](O)[C@]2(C)CC[C@@H]3[C@H](OC(=O)[C@H]3C)[C@@H]12` reads greater than 200 µM; that for `C=C1C(=O)O[C@@H]2[C@H]3C(=C)[C@@H](O)C[C@H]3C(=C)C[C@H](OC(=O)[C@@]3(C)CO3)[C@@H]12`, 6.32 µM; that for `C=C1C(=O)O[C@H]2[C@H]1CC[C@@](C)(O)[C@]13O[C@H]1[C@H]1O[C@@]1(C)[C@H]23` [ARTECANIN], greater than 135 µM.
The result for `C=C1C(=O)O[C@H]2CC(=C)[C@@H](O)CC/C(C)=C/[C@@H](O)[C@H]12` [TATRIDIN B] reads 27 µM; that for `C=C1C(=O)O[C@H]2[C@H]1[C@@H](OC(=O)/C(=C/CO)CO)C/C(C)=C/CC[C@@]1(C)O[C@H]21` [STIZOLICIN], 5.82 µM.
Molecule `C=C1C(=O)O[C@@H]2C[C@@]3(C)C[C@@H](O)[C@H](O)C(=C)[C@@H]3C[C@H]12` [PULCHELLIN C] had an IC50 greater than 416 µM.
In the case of `C=C1C(=O)O[C@H]2[C@H]1[C@@H](OC(=O)[C@](C)(O)CCl)CC(=C)[C@@H]1C[C@H](O)[C@](O)(CCl)[C@H]21` [CENTAUREPENSIN], the IC50 came out at 6.06 µM.
